What follows are compounds tested on Panel NCI-60 (60 carcinoma cell lines) (assay: Tested for growth inhibition against MG-MID(full panel of cells)). Settings: Homo sapiens.
Assay type: functional
Summary of the method: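 MG-MID is the calculated mean of the GI50 concentrations (M) across the entire NCI cell panel. Each GI50 is the interpolated concentration (M) giving 50% growth inhibition.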

| SMILES | GI50 |
| --- | --- |
| CCCCCCCCC/C=C1/CC(CO)(COC(=O)CC(C(C)C)C(C)C)OC1=O (centres undefined) | 4700 nM |
| CCCCCCCCCC(=O)OCC1(CO)C/C(=C/CC(C(C)C)C(C)C)C(=O)O1 (centres undefined) | 44000 nM |
| CC(=O)O[C@@]12C[C@@H](C)[C@@]3(O)[C@@H](C=C(CO)C[C@]4(O)C(=O)C(C)=C[C@@H]34)[C@@H]1C2(C)C [PROSTRATIN] | 7000 nM |
| CC(C)C(C/C=C1/CC(CO)(COC(=O)CC(C(C)C)C(C)C)OC1=O)C(C)C (centres undefined) | 3200 nM |

Each compound was assayed on K562 (assay: Tested for growth inhibition against Leukemia K-562 cells.). Settings: Homo sapiens.
Assay type: functional
Summary of the method: (§1)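 GI50 is interpolated from the NCI cell-panel screen. It is the concentration (M) at which percentage growth is inhibited by 50% in the named line.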

| SMILES | GI50 |
| --- | --- |
| CCCCCCCCC/C=C1/CC(CO)(COC(=O)CC(C(C)C)C(C)C)OC1=O (centres undefined) | 140 nM |
| CCCCCCCCCC(=O)OCC1(CO)C/C(=C/CC(C(C)C)C(C)C)C(=O)O1 (centres undefined) | 9200 nM |
| CC(C)C(C/C=C1\CC(CO)(COC(=O)CC(C(C)C)C(C)C)OC1=O)C(C)C (centres undefined) | 1500 nM |
| CC(C)C(C/C=C1/CC(CO)(COC(=O)CC(C(C)C)C(C)C)OC1=O)C(C)C (centres undefined) | 21 nM |

Species on record: Homo sapiens
Assay: Tested for growth inhibition against Breast Hs 578.T.
Assay type: functional
Settings: not given
Summary of the method: as §1

| SMILES | GI50 |
| --- | --- |
| CCCCCCCCC/C=C1/CC(CO)(COC(=O)CC(C(C)C)C(C)C)OC1=O (centres undefined) | 58 nM |
| CCCCCCCCCC(=O)OCC1(CO)C/C(=C/CC(C(C)C)C(C)C)C(=O)O1 (centres undefined) | 27000 nM |
| CC(=O)O[C@@]12C[C@@H](C)[C@@]3(O)[C@@H](C=C(CO)C[C@]4(O)C(=O)C(C)=C[C@@H]34)[C@@H]1C2(C)C [PROSTRATIN] | 790 nM |
| CC(C)C(C/C=C1\CC(CO)(COC(=O)CC(C(C)C)C(C)C)OC1=O)C(C)C (centres undefined) | 12000 nM |
| CC(C)C(C/C=C1/CC(CO)(COC(=O)CC(C(C)C)C(C)C)OC1=O)C(C)C (centres undefined) | 26 nM |

The compounds below were run on COLO 205 (assay: Tested for growth inhibition against COLO 205 cells.). Settings: Homo sapiens.
Assay type: functional
Summary of the method: as §1

| SMILES | GI50 |
| --- | --- |
| CCCCCCCCC/C=C1/CC(CO)(COC(=O)CC(C(C)C)C(C)C)OC1=O (centres undefined) | 71 nM |
| CCCCCCCCCC(=O)OCC1(CO)C/C(=C/CC(C(C)C)C(C)C)C(=O)O1 (centres undefined) | 18000 nM |
| CC(=O)O[C@@]12C[C@@H](C)[C@@]3(O)[C@@H](C=C(CO)C[C@]4(O)C(=O)C(C)=C[C@@H]34)[C@@H]1C2(C)C [PROSTRATIN] | 1900 nM |
| CC(C)C(C/C=C1\CC(CO)(COC(=O)CC(C(C)C)C(C)C)OC1=O)C(C)C (centres undefined) | 1600 nM |
| CC(C)C(C/C=C1/CC(CO)(COC(=O)CC(C(C)C)C(C)C)OC1=O)C(C)C (centres undefined) | 25 nM |

The compounds below were run on C3H 10T1/2 (assay: Tested for inhibition of EGF(epidermal growth factor) to C3H10T1/2 cells.). Settings: Mus musculus, read-out: ED50 (the source's name).
Assay type: functional
Summary of the method: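 C3H10T1/2 cells were plated at 2.5×10^5/well in MEM with 10% FBS and grown 2 days at 37 °C, 5% CO2. Cells were pretreated 60 min at 37 °C with ligand in MEM/BSA/25 mM BES pH 7.2 (DMSO <0.1% final). Cells were lysed in NaOH and bound counts measured. Background was taken with 1 μg/well unlabeled EGF. Six concentrations were run in triplicate, and ID50 is the mean of three experiments.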

| SMILES | EC50 |
| --- | --- |
| CCCCCCCCC/C=C1/CC(CO)(COC(=O)CC(C(C)C)C(C)C)OC1=O (centres undefined) | 370 nM |
| CCCCCCCCCC(=O)OCC1(CO)C/C(=C/CC(C(C)C)C(C)C)C(=O)O1 (centres undefined) | 1170 nM |
| CCCCCCCC/C=C\CCCCCCC/C=C1/C[C@](/C=C/C(=O)OC)(CO)OC1=O | 330 nM |
| CCCCCC(=O)OCC1(CO)C/C(=C/CC(C(C)C)C(C)C)C(=O)O1 (centres undefined) | 2220 nM |
| CCCCC/C=C1/CC(CO)(COC(=O)CC(C(C)C)C(C)C)OC1=O (centres undefined) | 130 nM |
| CCCC(=O)OCC1(CO)C/C(=C/CC(C(C)C)C(C)C)C(=O)O1 (centres undefined) | 820 nM |
| CCCC(=O)O[C@@H]1[C@@H](C)[C@@]2(O)[C@@H](C=C(CO)C[C@]3(O)C(=O)C(C)=C[C@@H]23)[C@@H]2C(C)(C)[C@]12OC(=O)CCC | 20 nM |
| CC(C)C(C/C=C1\CC(CO)(COC(=O)CC(C(C)C)C(C)C)OC1=O)C(C)C (centres undefined) | 140 nM |
| CC(C)C(C/C=C1/CC(CO)(COC(=O)CC(C(C)C)C(C)C)OC1=O)C(C)C (centres undefined) | 170 nM |
| CCCCCCOC(=O)/C=C/[C@]1(CO)C/C(=C/CC(C(C)C)C(C)C)C(=O)O1 | 140 nM |

These compounds were tested against T1, Protein kinase C alpha type (Homo sapiens, UniProt P17252) (assay: Binding Affinity against protein kinase C alpha). Settings: not given.

| SMILES | Ki |
| --- | --- |
| CCCCCC(=O)OCC1(CO)C/C(=C/C=C(C(C)C)C(C)C)C(=O)O1 (centres undefined) | 12 nM |
| CCC/C=C1\CC(CO)(COC(=O)CC(C(C)C)C(C)C)OC1=O (centres undefined) | 28 nM |
| CCCCC/C=C1\CC(CO)(COC(=O)CC(C(C)C)C(C)C)OC1=O (centres undefined) | 5.5 nM |
| CC(=O)OCC1(CO)C/C(=C/C=C(C(C)C)C(C)C)C(=O)O1 (centres undefined) | 390 nM |
| CCCCCCCC(=O)OC[C@]1(CO)C/C(=C\CC(C(C)C)C(C)C)C(=O)O1 | 5.9 nM |
| CCCCCCCCC/C=C1/CC(CO)(COC(=O)CC(C(C)C)C(C)C)OC1=O (centres undefined) | 13 nM |
| CCCC(=O)OCC1(CO)C/C(=C\C=C(C(C)C)C(C)C)C(=O)O1 (centres undefined) | 51 nM |
| CCCCCCCCCC(=O)OCC1(CO)C/C(=C/CC(C(C)C)C(C)C)C(=O)O1 (centres undefined) | 2.3 nM |
| CCCCCCCC/C=C\CCCCCCC/C=C1/C[C@](/C=C/C(=O)OC)(CO)OC1=O | 11 nM |
| CCCCCCCCCC(=O)OCC1(CO)C/C(=C\CC(C(C)C)C(C)C)C(=O)O1 (centres undefined) | 6.6 nM |
| CCCCCC(=O)OCC1(CO)C/C(=C/CC(C(C)C)C(C)C)C(=O)O1 (centres undefined) | 5.9 nM |
| CCCC(=O)OCC1(CO)C/C(=C\CC(C(C)C)C(C)C)C(=O)O1 (centres undefined) | 54 nM |
| CCC/C=C1/CC(CO)(COC(=O)CC(C(C)C)C(C)C)OC1=O (centres undefined) | 24 nM |
| CCCCC/C=C1/CC(CO)(COC(=O)CC(C(C)C)C(C)C)OC1=O (centres undefined) | 7.3 nM |
| CCCCCCOC(=O)/C=C/[C@]1(CO)C/C(=C\CC(C(C)C)C(C)C)C(=O)O1 | 29.5 nM |
| CCCC(=O)OCC1(CO)C/C(=C/CC(C(C)C)C(C)C)C(=O)O1 (centres undefined) | 19 nM |
| CCCCCCCC(=O)OC[C@]1(CO)C/C(=C/CC(C(C)C)C(C)C)C(=O)O1 | 3.5 nM |
| CCCCCC(=O)OCC1(CO)C/C(=C\CC(C(C)C)C(C)C)C(=O)O1 (centres undefined) | 11 nM |
| CC(=O)OCC1(CO)C/C(=C/CC(C(C)C)C(C)C)C(=O)O1 (centres undefined) | 123 nM |
| CCCC(=O)OCC1(CO)C/C(=C/C=C(C(C)C)C(C)C)C(=O)O1 (centres undefined) | 68 nM |
| C/C=C1\CC(CO)(COC(=O)CC(C(C)C)C(C)C)OC1=O (centres undefined) | 138 nM |
| CCCCCCCCC/C=C1\CC(CO)(COC(=O)CC(C(C)C)C(C)C)OC1=O (centres undefined) | 9.5 nM |
| CCCCCC(=O)OCC1(CO)C/C(=C\C=C(C(C)C)C(C)C)C(=O)O1 (centres undefined) | 8.4 nM |
| CC(=O)OCC1(CO)C/C(=C\CC(C(C)C)C(C)C)C(=O)O1 (centres undefined) | 359 nM |
| C/C=C1/CC(CO)(COC(=O)CC(C(C)C)C(C)C)OC1=O (centres undefined) | 164 nM |
| CC(=O)OCC1(CO)C/C(=C\C=C(C(C)C)C(C)C)C(=O)O1 (centres undefined) | 409 nM |
| CCCCCCOC(=O)/C=C/[C@]1(CO)C/C(=C/CC(C(C)C)C(C)C)C(=O)O1 | 3.5 nM |

These compounds were tested against T1, Protein kinase C alpha type. Settings: not given.

| SMILES | ED50 |
| --- | --- |
| CCCCCCCCC/C=C1/CC(CO)(COC(=O)CC(C(C)C)C(C)C)OC1=O (centres undefined) | 430 nM |
| CCCCCCCCCC(=O)OCC1(CO)C/C(=C/CC(C(C)C)C(C)C)C(=O)O1 (centres undefined) | 660 nM |
| CCCCCCCC/C=C\CCCCCCC/C=C1/C[C@](/C=C/C(=O)OC)(CO)OC1=O | 1070 nM |
| CCCCCC(=O)OCC1(CO)C/C(=C/CC(C(C)C)C(C)C)C(=O)O1 (centres undefined) | 2330 nM |
| CCCCC/C=C1/CC(CO)(COC(=O)CC(C(C)C)C(C)C)OC1=O (centres undefined) | 340 nM |
| CCCC(=O)OCC1(CO)C/C(=C/CC(C(C)C)C(C)C)C(=O)O1 (centres undefined) | 1950 nM |
| CC(C)C(C/C=C1\CC(CO)(COC(=O)CC(C(C)C)C(C)C)OC1=O)C(C)C (centres undefined) | 680 nM |
| CC(C)C(C/C=C1/CC(CO)(COC(=O)CC(C(C)C)C(C)C)OC1=O)C(C)C (centres undefined) | 550 nM |
| CCCCCCOC(=O)/C=C/[C@]1(CO)C/C(=C/CC(C(C)C)C(C)C)C(=O)O1 | 950 nM |

Reference: ChEMBL document CHEMBL1132966, “Conformationally constrained analogues of diacylglycerol (DAG). 16. How much structural complexity is necessary for recognition and high binding affinity to protein kinase C?” (J Med Chem, 2000)
